# Reference: ChEMBL document CHEMBL1123503, “Synthesis and biological activity of 3-amino-5-(3,5-diamino-6-chloropyrazin-2-yl)-1,2,4-oxadiazole: an amiloride prodrug” (1986)
# Several values for one entry are separate records, joined by “and”; a condition that tells them apart may be missing. Equal entries are not always repeated.
# What was measured:
# Canis familiaris [1] = test: Compound was evaluated for percentage recovery from urine after administration of 0.1 mg/kg dose; assay type: functional, organism-based; set-up: dose 0.1 mg/kg; settings: Canis lupus familiaris
# In short: (§1)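 Catheterized mongrel dogs (average 14-16 kg, 6 per group) were given oral doses of 0.1-1.0 mg/kg. Urine was collected at 0-6 h and 6-24 h. Each 1-mL aliquot was partitioned between saturated Na2CO3 and ethyl acetate, and the organic phase was back-extracted into 0.5 N HCl. Amiloride in the acid phase was read spectrofluorometrically (excitation 365 nm, emission 420 nm). Results are mean ± SD, with % recovery.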
# Canis familiaris [2] = test: Compound was evaluated for percentage recovery from urine after administration of 0.3 mg/kg dose; assay type: functional, organism-based; set-up: dose 0.3 mg/kg; settings: Canis lupus familiaris; in short: as §1
# Rattus norvegicus [3] = test: Compound was evaluated for diuretic activity determined by the ability to induce electrolytic excretion (K+) at a time period of 0-24 hr for dose 3 mg/kg; assay type: functional, Urine
# In short: (§2)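 Female Sprague-Dawley rats weighing 160-170 g were dosed orally at 3, 9, 27 or 81 mg/kg, housed three per cage, with three cages per dose. Urinary Na+, K+ and Cl- (mequiv × 100) and urine volume (mL) were measured over 0-5 h and 0-24 h after dosing. A placebo group was run alongside.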
# Rattus norvegicus [4] = test: Compound was evaluated for diuretic activity determined by the ability to induce electrolytic excretion (K+) at a time period of 0-24 hr for dose 81 mg/kg; assay type: functional, Urine; set-up: unit: mequiv × 100; in short: as §2
# Rattus norvegicus [5] = test: Compound was evaluated for diuretic activity determined by the ability to induce electrolytic excretion (K+) at a time period of 0-24 hr for dose 9 mg/kg; assay type: functional, Urine; in short: as §2
# Rattus norvegicus [6] = test: Compound was evaluated for diuretic activity determined by the ability to induce electrolytic excretion (K+) at a time period of 0-5 hr for dose 27 mg/kg; assay type: functional, Urine; in short: as §2
# Rattus norvegicus [7] = test: Compound was evaluated for diuretic activity determined by the ability to induce electrolytic excretion (K+) at a time period of 0-5 hr for dose 3 mg/kg; assay type: functional, Urine; in short: as §2
# Rattus norvegicus [8] = test: Compound was evaluated for diuretic activity determined by the ability to induce electrolytic excretion (K+) at a time period of 0-5 hr for dose 81 mg/kg; assay type: functional, Urine; in short: as §2
# Rattus norvegicus [9] = test: Compound was evaluated for diuretic activity determined by the ability to induce electrolytic excretion (K+) at a time period of 0-5 hr for dose 9 mg/kg; assay type: functional, Urine; in short: as §2
# Rattus norvegicus [10] = test: Compound was evaluated for diuretic activity determined by the ability to induce electrolytic excretion (Na+) at a time period of 0-24 hr for dose 27 mg/kg; assay type: functional, Urine; in short: as §2
# Rattus norvegicus [11] = test: Compound was evaluated for diuretic activity determined by the ability to induce electrolytic excretion (Na+) at a time period of 0-24 hr for dose 3 mg/kg; assay type: functional, Urine; in short: as §2
# Rattus norvegicus [12] = test: Compound was evaluated for diuretic activity determined by the ability to induce electrolytic excretion (Na+) at a time period of 0-24 hr for dose 81 mg/kg; assay type: functional, Urine; in short: as §2
# Rattus norvegicus [13] = test: Compound was evaluated for diuretic activity determined by the ability to induce electrolytic excretion (Na+) at a time period of 0-24 hr for dose 9 mg/kg; assay type: functional, Urine; in short: as §2
# Rattus norvegicus [14] = test: Compound was evaluated for diuretic activity determined by the ability to induce electrolytic excretion (Na+) at a time period of 0-5 hr for dose 27 mg/kg; assay type: functional, Urine; in short: as §2
# Rattus norvegicus [15] = test: Compound was evaluated for diuretic activity determined by the ability to induce electrolytic excretion (Na+) at a time period of 0-5 hr for dose 3 mg/kg; assay type: functional, Urine; in short: as §2
# Rattus norvegicus [16] = test: Compound was evaluated for diuretic activity determined by the ability to induce electrolytic excretion (Na+) at a time period of 0-5 hr for dose 81 mg/kg; assay type: functional, Urine; in short: as §2
# Rattus norvegicus [17] = test: Compound was evaluated for diuretic activity determined by the ability to induce electrolytic excretion (Na+) at a time period of 0-5 hr for dose 9 mg/kg; assay type: functional, Urine; in short: as §2
# Rattus norvegicus [18] = test: Compound was evaluated for diuretic activity to induce electrolytic excretion (Cl-) at a time period of 0-24 hr for dose 3 mg/kg; assay type: functional, Urine
# In short: (§3)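 Female Sprague-Dawley rats (160-170 g) were dosed orally at 3-81 mg/kg, with a placebo group. Housing was three rats per cage and three cages per dose. Urinary Na+, K+ and Cl- (mequiv × 100) and urine volume were measured over 0-5 h and 0-24 h.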
# Rattus norvegicus [19] = test: Urine volumes was determined at time period of 0-5 hours for dose 27 mg/kg; assay type: functional; in short: as §3
# Rattus norvegicus [20] = test: Urine volumes was determined at time period of 0-5 hours for dose 9 mg/kg; assay type: functional; in short: as §3
# Rattus norvegicus [21] = test: Compound was evaluated for diuretic activity determined by the ability to induce electrolytic excretion (Cl-) at a time period of 0-24 hr for dose 27 mg/kg; assay type: functional, Urine; in short: as §2
# Rattus norvegicus [22] = test: Compound was evaluated for diuretic activity determined by the ability to induce electrolytic excretion (Cl-) at a time period of 0-24 hr for dose 81 mg/kg; assay type: functional, Urine; in short: as §2
# Rattus norvegicus [23] = test: Compound was evaluated for diuretic activity determined by the ability to induce electrolytic excretion (Cl-) at a time period of 0-24 hr for dose 9 mg/kg; assay type: functional, Urine; in short: as §2
# Rattus norvegicus [24] = test: Compound was evaluated for diuretic activity determined by the ability to induce electrolytic excretion (Cl-) at a time period of 0-5 hr for dose 3 mg/kg; assay type: functional, Urine; in short: as §2
# Rattus norvegicus [25] = test: Compound was evaluated for diuretic activity determined by the ability to induce electrolytic excretion (Cl-) at a time period of 0-5 hr for dose 81 mg/kg; assay type: functional, Urine; in short: as §2
# Rattus norvegicus [26] = test: Compound was evaluated for diuretic activity determined by the ability to induce electrolytic excretion (Cl-) at a time period of 0-5 hr for dose 9 mg/kg; assay type: functional, Urine; in short: as §2
# Rattus norvegicus [27] = test: Compound was evaluated for diuretic activity determined by the ability to induce electrolytic excretion (K+) at a time period of 0-24 hr for dose 27 mg/kg; assay type: functional, Urine; in short: as §2
# Rattus norvegicus [28] = test: Urine volumes was determined in Sprague-Dawley rats at time period of 0-5 hours at 27 mg/kg; assay type: functional; in short: as §3
# Rattus norvegicus [29] = test: Urine volumes was determined in Sprague-Dawley rats at time period of 0-5 hours at 3 mg/kg; assay type: functional; in short: as §3
# Rattus norvegicus [30] = test: Urine volumes was determined in Sprague-Dawley rats at time period of 0-5 hours at 81 mg/kg; assay type: functional; in short: as §3
# Rattus norvegicus [31] = test: Urine volumes was determined in Sprague-Dawley rats at time period of 0-5 hours at 9 mg/kg; assay type: functional; in short: as §3
# Rattus norvegicus [32] = test: Compound was evaluated for diuretic activity determined by the ability to induce electrolytic excretion (Cl-) at a time period of 0-5 hr for dose 27 mg/kg; assay type: functional, Urine; in short: as §2
# Canis familiaris [33] = test: Compound was evaluated for urinary levels (mg) after administration at time period
# Rattus norvegicus [34] = test: Compound was evaluated for diuretic activity determined by the ability to induce electrolytic excretion (Cl-) at a time period of 0-24 hr for dose 3 mg/kg; assay type: functional, Urine; in short: as §2
# Rattus norvegicus [35] = test: Urine volumes in Sprague-Dawley rats was determined at time period of 0-5 hours at 3 mg/kg; assay type: functional; in short: as §2
# Rattus norvegicus [36] = test: Urine volumes in Sprague-Dawley rats was determined at time period of 0-5 hours at 81 mg/kg; assay type: functional; in short: as §2
# Rattus norvegicus [37] = test: Urine volumes in Sprague-Dawley rats was determined at time period of 0-5 hours at 9 mg/kg; assay type: functional; in short: as §2
# Rattus norvegicus [38] = test: Urine volumes in Sprague-Dawley rats was determined at time period of 0-5 hours at 27 mg/kg; assay type: functional; in short: as §2
Compound,Diuretic effect (Rattus norvegicus [3]),Diuretic effect (Rattus norvegicus [4]),Diuretic effect (Rattus norvegicus [5]),Diuretic effect (Rattus norvegicus [6]),Diuretic effect (Rattus norvegicus [7]),Diuretic effect (Rattus norvegicus [8]),Diuretic effect (Rattus norvegicus [9]),Diuretic effect (Rattus norvegicus [10]),Diuretic effect (Rattus norvegicus [11]),Diuretic effect (Rattus norvegicus [12]),Diuretic effect (Rattus norvegicus [13]),Diuretic effect (Rattus norvegicus [14]),Diuretic effect (Rattus norvegicus [15]),Diuretic effect (Rattus norvegicus [16]),Diuretic effect (Rattus norvegicus [17]),Diuretic effect (Rattus norvegicus [21]),Diuretic effect (Rattus norvegicus [22]),Diuretic effect (Rattus norvegicus [23]),Diuretic effect (Rattus norvegicus [24]),Diuretic effect (Rattus norvegicus [25]),also measured
N=C(N)NC(=O)c1nc(Cl)c(N)nc1N [AMILORIDE],83,47,67,7,5,6,6,206,153,458,207,180,156,158,162,180,328,176,90,93,Recovery (Canis familiaris [1]): 41.4% and 40%; Recovery (Canis familiaris [2]): 29.3%; Diuretic effect (Rattus norvegicus [18]): 139; Diuretic effect (Rattus norvegicus [19]): 3.4; Diuretic effect (Rattus norvegicus [20]): 1; Diuretic effect (Rattus norvegicus [26]): 96; Diuretic effect (Rattus norvegicus [27]): 82; Urine volume (Rattus norvegicus [28]): 36 mL; Urine volume (Rattus norvegicus [29]): 35 mL; Urine volume (Rattus norvegicus [30]): 28 mL; Urine volume (Rattus norvegicus [31]): 33 mL; Diuretic effect (Rattus norvegicus [32]): 105; Urinary level (Canis familiaris [33]): 0.41 mg
C[n+]1oc(-c2nc(Cl)c(N)nc2N)nc1N.[I-],139,96,92,4,3,7,2,389,281,433,296,104,17,135,79,277,326,204,28,95,Diuretic effect (Rattus norvegicus [34]): 203; Diuretic effect (Rattus norvegicus [26]): 39; Diuretic effect (Rattus norvegicus [27]): 89; Urine volume (Rattus norvegicus [35]): 25 mL; Urine volume (Rattus norvegicus [36]): 29 mL; Urine volume (Rattus norvegicus [37]): 25 mL; Urine volume (Rattus norvegicus [38]): 27 mL; Diuretic effect (Rattus norvegicus [32]): 49
